Active and inactive are the calls of the source. No cut-off for these calls is given here.
Key:
NIH3T3 [1] = experiment: Antifibrotic activity against mouse NIH/3T3 cells assessed as inhibition of cell proliferation after 72 hrs by MTT assay; assay type: functional, cell-based
Method in brief: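 NIH-3T3 seeded at 5000 cells/well in DMEM/F12 with 10% FBS, allowed to attach 24 h, then exposed 72 h to graded compound concentrations. MTT (5 mg/mL stock) added for 2–4 h, formazan dissolved in DMSO, OD read at 490 nm. IC50 from regression equation; three repeats, mean.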

[2] = Inhibition of cell proliferation in HUVEC at 10 uM […] by MTT assay relative to control; assay type: cell-based; conditions: human, HUVEC cells
Method in brief: (§1)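 MTT test on HUVEC (DMEM/F12, 10% FBS) plated at 5000 cells/well, attached 24 h, then treated at 1, 10, 40 and 80 μM for the period printed as 42 h. MTT (5 mg/mL stock) incubated 2–4 h, formazan dissolved in DMSO, absorbance at 490 nm. Proliferation relative to control; mean of three experiments.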

[3] = Inhibition of cell proliferation in HUVEC at 80 uM after […] by MTT assay relative to control; assay type: cell-based; conditions: human, HUVEC cells; method in brief: as §1
NIH3T3 [4] = experiment: (§2) Antifibrotic activity against mouse NIH/3T3 cells assessed as inhibition of TGFbeta1-induced increase in alpha-SMA mRNA level at 500 nM preincubated for 1 hr followed by TGFbeta-1 addition measured after 24 hrs by qRT-PCR method; assay type: functional, cell-based
Method in brief: (§3)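 NIH-3T3 cells pretreated 1 h with 500 nM compound, then stimulated with rat TGF-β1 5 ng/ml for 24 h. RNA extracted and qPCR run 40 cycles (95 °C 5 s / 60 °C 60 s). Transcripts normalized to GAPDH, fold change by 2^-ΔΔCt. n = 3, means ± SD.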

NIH3T3 [5] = experiment: (§4) Antifibrotic activity against mouse NIH/3T3 cells assessed as inhibition of TGFbeta1-induced increase in FN mRNA level at 500 nM preincubated for 1 hr followed by TGFbeta-1 addition measured after 24 hrs by qRT-PCR method; assay type: functional, cell-based; method in brief: as §3
NIH3T3 [6] = experiment: (§5) Antifibrotic activity against mouse NIH/3T3 cells assessed as inhibition of TGFbeta1-induced increase in COL1A1 mRNA level at 500 nM preincubated for 1 hr followed by TGFbeta-1 addition measured after 24 hrs by qRT-PCR method; assay type: functional, cell-based; method in brief: as §3
NIH3T3 [7] = experiment: Antifibrotic activity against mouse NIH/3T3 cells assessed as inhibition of alpha-SMA mRNA level at 500 nM measured after 24 hrs by qRT-PCR method; assay type: functional, cell-based
Method in brief: (§6)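 NIH-3T3 (DMEM/F12, 10% FBS, 37 °C, 5% CO2) given 500 nM compound without TGF-β1 for 24 h. Total RNA extracted; qPCR of α-SMA, FN, COL1A1 run 40 cycles (95 °C 5 s, 60 °C 60 s). Normalized to GAPDH, relative expression by 2^-ΔΔCt. Mean of three experiments ± SD.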

NIH3T3 [8] = experiment: Antifibrotic activity against mouse NIH/3T3 cells assessed as inhibition of FN mRNA level at 500 nM measured after 24 hrs by qRT-PCR method; assay type: functional, cell-based; method in brief: as §6
NIH3T3 [9] = experiment: Antifibrotic activity against mouse NIH/3T3 cells assessed as inhibition of COL1A1 mRNA level at 500 nM measured after 24 hrs by qRT-PCR method; assay type: functional, cell-based; method in brief: as §6
NIH3T3 [10] = experiment: as §2, with “protein expression by measuring ratio of alpha-SMA to beta-actin protein” for “mRNA”, “Western blot” for “qRT-PCR”, “method (reference value: 0.87)” for “method”; assay type: functional
Method in brief: (§7)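 Western blot of NIH-3T3 treated with 500 nM compound plus rat TGF-β1 5 ng/ml for 24 h; PBS as control. RIPA/1% PMSF lysates quantified by BCA, run on 10% SDS-PAGE and blotted to PVDF. Blocked in 5% milk; α-SMA, FN, COL1A1 primaries 1:1000 overnight at 4 °C; HRP secondary 1:5000 for 2 h; ECL. Band intensity relative to β-actin. Three repeats, means ± SD.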

NIH3T3 [11] = experiment: as §4, with “protein expression by measuring ratio of FN to beta-actin protein” for “mRNA”, “Western blot” for “qRT-PCR”, “method (reference value: 0.95)” for “method”; assay type: functional; method in brief: as §7
NIH3T3 [12] = experiment: as §5, with “protein expression by measuring ratio of COL1A1 to beta-actin protein” for “mRNA”, “Western blot” for “qRT-PCR”, “method (reference value: 0.26)” for “method”; assay type: functional; method in brief: as §7
[13] = Mus musculus, NIH3T3, 72 h, read-out: IC50

C=C1CC[C@H]2[C@@](C)(CC[C@@H](OC(C)=O)[C@@]2(C)C(=O)OC)[C@@H]1/C=C/C1=CCOC1=O
IC50 (NIH3T3 [1]; [13]): 32.2 µM

C=C1CC[C@H]2[C@@](C)(CC[C@@H](OC(C)=O)[C@@]2(C)C(=O)OCc2ccccn2)[C@@H]1/C=C/C1=CCOC1=O
IC50 (NIH3T3 [1]; [13]): 34.9 µM

C=C1CC[C@H]2[C@@](C)(CC[C@@H](O)[C@@]2(C)C(=O)OCc2ccccc2)[C@@H]1/C=C/C1=CCOC1=O
IC50 (NIH3T3 [1]; [13]): 13.6 µM
inhibition at 10 µM [2]: 9.7%
inhibition at 80 µM [3]: 68.7%
inhibition (NIH3T3 [4]): Active
inhibition (NIH3T3 [5]): Active
inhibition (NIH3T3 [6]): Active
inhibition (NIH3T3 [7]): Active
inhibition (NIH3T3 [8]): Active
inhibition (NIH3T3 [9]): Active
Ratio (NIH3T3 [10]): 0.39
Ratio (NIH3T3 [11]): 0.47
Ratio (NIH3T3 [12]): 0.42

C=C1CC[C@H]2[C@@](C)(CC[C@@H](O)[C@@]2(C)C(=O)OCc2ccccc2)[C@@H]1C/C=C1\C=COC1=O
IC50 (NIH3T3 [1]; [13]): 177 µM

C=C1CC[C@H]2[C@@](C)(CC[C@@H](OC(C)=O)[C@@]2(C)C(=O)OC)[C@@H]1C/C=C1\C=COC1=O
IC50 (NIH3T3 [1]; [13]): 69.7 µM

C=C1CC[C@H]2[C@@](C)(CC[C@@H](O)[C@@]2(C)C(=O)OCc2ccccn2)[C@@H]1/C=C/C1=CCOC1=O
IC50 (NIH3T3 [1]; [13]): 80.2 µM

C=C1CC[C@H]2[C@@](C)(CC[C@@H](O)[C@@]2(C)C(=O)OCc2ccccc2)[C@@H]1CCC1=CCOC1=O
IC50 (NIH3T3 [1]; [13]): 37.9 µM

C=C1CC[C@H]2[C@@](C)(CC[C@@H](OC(C)=O)[C@@]2(C)C(=O)OCc2ccccc2)[C@@H]1CCC1=CCOC1=O
IC50 (NIH3T3 [1]; [13]): 12.9 µM
inhibition at 10 µM [2]: 6.6%
inhibition at 80 µM [3]: 55.7%
inhibition (NIH3T3 [4]): Active
inhibition (NIH3T3 [5]): Active
inhibition (NIH3T3 [6]): Active
inhibition (NIH3T3 [7]): Active
inhibition (NIH3T3 [8]): Active
inhibition (NIH3T3 [9]): Active
Ratio (NIH3T3 [10]): 0.4
Ratio (NIH3T3 [11]): 0.46
Ratio (NIH3T3 [12]): 0.38

C=C1CC[C@@H]2[C@](C)(CO)[C@H](O)CC[C@@]2(C)[C@@H]1CCC1=CCOC1=O [DEOXYANDROGRAPHOLIDE]
IC50 (NIH3T3 [1]; [13]): 176 µM
inhibition (NIH3T3 [4]): Active
inhibition (NIH3T3 [5]): Active
inhibition (NIH3T3 [6]): Active
inhibition (NIH3T3 [7]): Active
inhibition (NIH3T3 [8]): Active
inhibition (NIH3T3 [9]): Active

C=C1CC[C@H]2[C@@](C)(CC[C@@H](OC(C)=O)[C@@]2(C)C(=O)OCc2ccccc2)[C@@H]1C/C=C1\C=COC1=O
IC50 (NIH3T3 [1]; [13]): 78 µM

C=C1CC[C@H]2[C@@](C)(CC[C@@H](OC(C)=O)[C@@]2(C)C(=O)OCc2ccccn2)[C@@H]1CCC1=CCOC1=O
IC50 (NIH3T3 [1]; [13]): 55.5 µM

C=C1CC[C@H]2[C@@](C)(CC[C@@H](OC(C)=O)[C@@]2(C)C(=O)OCc2ccccc2)[C@@H]1/C=C/C1=CCOC1=O
IC50 (NIH3T3 [1]; [13]): 52.7 µM

C=C1CC[C@H]2[C@@](C)(CC[C@@H](O)[C@@]2(C)C(=O)OC)[C@@H]1/C=C/C1=CCOC1=O
IC50 (NIH3T3 [1]; [13]): 111 µM

C=C1CC[C@@H]2[C@](C)(CO)[C@H](O)CC[C@@]2(C)[C@@H]1C/C=C1\C=COC1=O
IC50 (NIH3T3 [1]; nih3t3): Not Active

C=C1CC[C@@H]2[C@](C)(CO)[C@H](O)CC[C@@]2(C)[C@@H]1/C=C/C1=CCOC1=O
IC50 (NIH3T3 [1]; [13]): 64.3 µM
inhibition (NIH3T3 [4]): Active
inhibition (NIH3T3 [5]): Active
inhibition (NIH3T3 [6]): Active
inhibition (NIH3T3 [7]): Active
inhibition (NIH3T3 [8]): Active
inhibition (NIH3T3 [9]): Active

C=C1CC[C@H]2[C@@](C)(CC[C@@H](OC(C)=O)[C@@]2(C)C(=O)OC)[C@@H]1CCC1=CCOC1=O
IC50 (NIH3T3 [1]; [13]): 80.6 µM

C=C1CC[C@H]2[C@@](C)(CC[C@@H](O)[C@@]2(C)C(=O)OC)[C@@H]1C/C=C1\C=COC1=O
IC50 (NIH3T3 [1]; [13]): 177 µM

C=C1CC[C@H]2[C@@](C)(CC[C@@H](O)[C@@]2(C)C(=O)OCc2ccccn2)[C@@H]1CCC1=CCOC1=O
IC50 (NIH3T3 [1]; [13]): 79.8 µM

C=C1CC[C@@H]2[C@](C)(CO)[C@H](O)CC[C@@]2(C)[C@@H]1C/C=C1/C(=O)OC[C@H]1O [ANDROGRAPHOLIDE]
IC50 (NIH3T3 [1]; [13]): 95.3 µM
inhibition at 10 µM [2]: 10.4%
inhibition at 80 µM [3]: 26.4%
inhibition (NIH3T3 [4]): Active
inhibition (NIH3T3 [5]): Active
inhibition (NIH3T3 [6]): Active
inhibition (NIH3T3 [7]): Active
inhibition (NIH3T3 [8]): Active
inhibition (NIH3T3 [9]): Active

C=C1CC[C@H]2[C@@](C)(CC[C@@H](O)[C@@]2(C)C(=O)OC)[C@@H]1CCC1=CCOC1=O
IC50 (NIH3T3 [1]; [13]): 60.6 µM
